Legend:
Format in all cases: functional, cell-based
MCF7 = experiment: Cytotoxicity against human MCF7 cells after 24 hrs by MTT assay; conditions: MCF7, 24 h
Method in brief: (§1)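 Cells seeded at 1×10⁴ per well in complete medium and held 18 h at 37 °C, 5% CO₂. Medium then replaced with fresh medium containing test compounds or etoposide at 0.5, 1 and 2 μM, incubated 24 h at 37 °C. MTT dye added for 2 h, formazan solubilized in extraction buffer, absorbance read at 570 nm. Values mean±SD, three experiments in triplicate.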

A549 = experiment: Cytotoxicity against human A549 cells after 24 hrs by MTT assay; conditions: A549, 24 h; method in brief: as §1
DU-145 = experiment: Cytotoxicity against human DU145 cells after 24 hrs by MTT assay; conditions: DU-145, 24 h; method in brief: as §1
MDA-MB-231 = experiment: Cytotoxicity against human MDA-MB-231 cells after 24 hrs by MTT assay; conditions: MDA-MB-231, 24 h; method in brief: as §1

SMILES	IC50 (MCF7) [nM]	IC50 (A549) [nM]	IC50 (DU-145) [nM]	IC50 (MDA-MB-231) [nM]
COc1cc([C@@H]2c3cc4c(cc3[C@@H](NC(=O)COc3ccc(/C=C5\Oc6c(OC)cccc6C5=O)cc3)[C@H]3COC(=O)[C@H]23)OCO4)cc(OC)c1OC	1980	1560	2090	1680
COc1ccc(/C=C2\Oc3ccccc3C2=O)cc1OCC(=O)N[C@@H]1c2cc3c(cc2[C@@H](c2cc(OC)c(OC)c(OC)c2)[C@H]2C(=O)OC[C@@H]21)OCO3	6230	7230	2550	8230
COc1cc([C@@H]2c3cc4c(cc3[C@@H](NC(=O)COc3ccc(/C=C5\Oc6ccccc6C5=O)cc3)[C@H]3COC(=O)[C@H]23)OCO4)cc(OC)c1OC	130	100	970	450
COc1cc(/C=C2\Oc3ccccc3C2=O)ccc1OCC(=O)N[C@@H]1c2cc3c(cc2[C@@H](c2cc(OC)c(OC)c(OC)c2)[C@H]2C(=O)OC[C@@H]21)OCO3	4510	2750	3820	–
COc1cc(/C=C2\Oc3c(OC)cccc3C2=O)ccc1OCC(=O)N[C@@H]1c2cc3c(cc2[C@@H](c2cc(OC)c(OC)c(OC)c2)[C@H]2C(=O)OC[C@@H]21)OCO3	2350	2990	3980	2600
COc1cc([C@@H]2c3cc4c(cc3[C@@H](NC(=O)COc3c(OC)cc(/C=C5\Oc6c(OC)cccc6C5=O)cc3OC)[C@H]3COC(=O)[C@H]23)OCO4)cc(OC)c1OC	230	1450	1220	870
COc1ccc(/C=C2\Oc3c(OC)cccc3C2=O)cc1OCC(=O)N[C@@H]1c2cc3c(cc2[C@@H](c2cc(OC)c(OC)c(OC)c2)[C@H]2C(=O)OC[C@@H]21)OCO3	1870	–	2330	2180
COc1cc([C@@H]2c3cc4c(cc3[C@@H](O[C@@H]3O[C@@H]5CO[C@@H](C)O[C@H]5[C@H](O)[C@H]3O)[C@H]3COC(=O)[C@H]23)OCO4)cc(OC)c1O [ETOPOSIDE]	2110	–	1970	–

Reference: ChEMBL document CHEMBL4387779, “Design and synthesis of 4β-Acetamidobenzofuranone-podophyllotoxin hybrids and their anti-cancer evaluation” (Bioorg Med Chem Lett, 2019)
